Bioassay records (PubChem BioAssay)
This is one part of a sample in which hits are shown more often than they occur.
VLA-4 inh: inhibition in a human VLA-4 binding assay; P13612; VLA-4 expressing cells, ligand binding flow cytometry; inhibition, % (about 7 µM as worked out from the volumes in the protocol); 0.2% of 330,000 active; in the data active = inhibition above about 50%
UPR XBP1 act: activators of adaptive arm of unfolded protein response (XBP1); CHO-XBP1 luciferase reporter, IRE1-XBP1 UPR activation, luminescence; percent of tunicamycin response, DMSO as zero; activation, % at 20 µM; 0.33% of 330,000 active;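 active = versus positive control, 20 µM dose yields 30% or more activation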;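 note: 100% = tunicamycin at 10 µg/mL and 0% = DMSO only wells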
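Material: IRE1-XBP1 luciferase reporter CHO line / Quantity: one thousand reporter cells per well / Buffer or medium: F12 with 10% serum / Compound: 20 µM single concentration, DMSO 1% / Times: 6 h treatment, 37 °C / Detection: Steady-Glo luciferase glow luminescence, 10 min after reagent addition / Benchmarks: tunicamycin high, DMSO low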
CHOP inh: blocks CHOP induction under ER stress. 3.8% of 220,000 active. inhibition, % at 10 µM. CHO-K1 CHOP-promoter luciferase, tunicamycin-induced, 15-18 h. AID 2732;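 active = compounds that reduced the stress-induced luciferase reporter signal by more than about 70% of percent inhibition, limit read from the data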;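 note: 0% = tunicamycin plus vehicle and 100% = wells without tunicamycin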
UPR CHOP act: activators of apoptotic arm of unfolded protein response (CHOP) | CHO-CHOP luciferase reporter, UPR activation, luminescence; percent of tunicamycin response over DMSO baseline | activation, % at 10 µM | 0.34% of 330,000 active | AID 449763;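 active = at 10 µM dose, activation of 40% or more, normalized to positive control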;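 note: 100% = tunicamycin at 10 µg/mL and 0% = DMSO alone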
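System: CHO-CHOP luciferase reporter cell line | Buffer or medium: F12 medium containing 10% fetal bovine serum | Doses: One dose, 10 µM in 0.5% DMSO | Times: 6 h compound exposure at 37 °C after overnight seeding | Signal: Luciferase luminescence | Read-out: % activation vs tunicamycin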
Beta2AR agonist: human beta-2 adrenergic receptor agonism by FAP. 0.43% of 340,000 active. P07550. response, % (test concentration not listed). Am2.2-beta2AR cells, FAP receptor internalization, flow cytometry;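 active = response above a set limit, near 3 SD of response in nonfluorescent compounds, cut at about 42% in these data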
Target sequence (P07550 whole entry, looked up): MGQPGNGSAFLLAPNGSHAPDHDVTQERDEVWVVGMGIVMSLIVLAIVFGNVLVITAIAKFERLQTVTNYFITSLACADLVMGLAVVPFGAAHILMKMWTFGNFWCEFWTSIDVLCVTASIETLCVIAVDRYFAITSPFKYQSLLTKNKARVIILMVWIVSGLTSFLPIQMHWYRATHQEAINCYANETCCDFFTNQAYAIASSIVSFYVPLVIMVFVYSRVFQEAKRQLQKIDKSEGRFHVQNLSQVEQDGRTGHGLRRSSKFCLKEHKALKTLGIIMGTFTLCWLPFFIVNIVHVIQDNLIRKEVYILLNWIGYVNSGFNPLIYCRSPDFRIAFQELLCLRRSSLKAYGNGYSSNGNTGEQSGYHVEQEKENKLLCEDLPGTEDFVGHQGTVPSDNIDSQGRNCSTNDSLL
The depositor's hits bear a star; nt = not tested or not shown.

SMILES | VLA-4 inh | UPR XBP1 act | CHOP inh | UPR CHOP act | Beta2AR agonist
Clc1cccc(Cl)c1Cn1cnc2c(N3CCCCCC3)ncnc21 | -9 | 11 | 76* | 1 | 8
Cc1nn(C(C)C(=O)NC2CCCCC2)c(=O)c2nn(-c3ccccc3)c(C)c12 (stereo unspecified) | 0 | -4 | nt | 0 | -2
O=C(NCc1ccc(Cl)cc1)c1ccc(COCC(F)(F)F)o1 | 0 | -1 | 35 | 1 | -2
Cc1nc(NCCc2ccccc2)sc1C(=O)N(C)C | -2 | 1 | nt | 3 | -1
O=C(CSc1nnnn1-c1cccc2ccccc12)Nc1ccc(N2CCOCC2)c(Cl)c1 | 1 | 1 | 71* | -3 | 6
CC(SC1=NCCS1)C(=O)Nc1nnc(-c2ccc(Cl)cc2)s1 (stereo unspecified) | -10 | -3 | 87* | 10 | 27
CCN(C(=O)COC(=O)c1ccccc1Nc1cccc(C)c1C)C1CCS(=O)(=O)C1 (stereo unspecified) | -14 | 0 | 70* | -1 | 18
C[n+]1c2n(c3ccccc31)N=C(c1cc(C(C)(C)C)c(O)c(C(C)(C)C)c1)CS2 | 5 | 4 | 73* | 7 | 8
CN1C(=O)CSC1=Nc1cccc(Cl)c1 | -5 | 1 | nt | 0 | -1
O=c1oc2ccccc2cc1-c1nc2c(s1)CCCC2 | -8 | -3 | 96* | -4 | -18
C=C(CO)C1Cc2cc(C(C)=O)ccc2O1 (stereo unspecified) | 6 | -2 | 4 | 4 | 12
C(=C\c1ccccc1)/CN1CCN(c2ncnc3c2oc2ccccc23)CC1 | -2 | 0 | 94* | 2 | -9
Cc1ccc2nc(-c3ccc(NS(=O)(=O)c4ccc(F)cc4)cc3)sc2c1 | -6 | 1 | 104* | 3 | 3
CCOC(=O)CN(C(=O)CSc1nnc2c(n1)[nH]c1c(C)cc(C)cc12)c1ccccc1 | nt | nt | 82* | nt | nt
COc1cc(NC(=O)c2ccco2)c(OC)cc1NC(=O)CCC(=O)Nc1cc(C)cc(C)c1 | -18 | 0 | 76* | -1 | -20
CN(C)CCCNC(=S)NCC(c1ccc(Cl)cc1Cl)c1c[nH]c2ccccc12 (stereo unspecified) | 21 | 12 | nt | 8 | 47*
Cc1ccc(S(=O)(=O)N(C)C)cc1NC(=O)C1CCCN(C(=O)c2ccc(Cl)cc2)C1 (stereo unspecified) | 0 | -2 | nt | 0 | -7
CCOC(=O)C(=CNc1cc(C)ccc1[N+](=O)[O-])C(=O)OCC | 11 | 1 | 1 | 4 | -9
CCCNC(=O)CSc1nnc(-c2ccccc2Br)n1-c1cccc(C(F)(F)F)c1 | 27 | 1 | 8 | -2 | -23
Cc1ccc(-c2ccc(/C=N/N3C(=O)C4C5C=CC(CC5)C4C3=O)o2)c([N+](=O)[O-])c1 (stereo unspecified) | 11 | 1 | 89* | 5 | 9
C[C@H](CO)N1C[C@H](C)[C@@H](CN(C)C(=O)Nc2ccc(C(F)(F)F)cc2)Oc2ccc(NC(=O)Nc3ccc4c(c3)OCO4)cc2C1=O | 11 | -1 | nt | 1 | -3
CC(NC(=O)CNC(=O)c1ccco1)c1ccccc1 (stereo unspecified) | 5 | -1 | nt | 2 | 1
COc1ccc(CCNc2ccc(C(CC(N)=O)NC(=O)Cc3cccc4ccccc34)cc2[N+](=O)[O-])cc1 (stereo unspecified) | 9 | -5 | 63 | 1 | 7
CN1/C(=C\C(=O)Nc2ccc(Br)cc2)C(C)(C)c2ccccc21 | -1 | 1 | 82* | 3 | -8
Cc1ccc2nc(-c3ccc(N)cc3)sc2c1 | -14 | -5 | 78* | -6 | 19
SMILES | VLA-4 inh | UPR XBP1 act | CHOP inh | UPR CHOP act | Beta2AR agonist
CC(C)CC(=O)Nc1ccc(F)c(Cl)c1 | 12 | 0 | 90* | 1 | -1
CCCc1nc(SCc2ccccn2)c2c(=O)n(C)c(=O)n(C)c2n1 | -10 | -2 | 70* | 3 | 5
O=C(N/N=C/c1cccc([N+](=O)[O-])c1)c1cc[n+](CCO)cc1 | 19 | -2 | nt | -2 | 46*
CC(C)(C)c1ccc(NC(=O)Cn2cnc3cc([N+](=O)[O-])ccc3c2=O)cc1 | 6 | -4 | 91* | 4 | -5
CC(=O)NCCNc1ccc([N+](=O)[O-])cn1 | 0 | 0 | -9 | 0 | 2
CC(C)(C)c1nnc(NC(=O)c2cc(-c3ccccc3)nc3ccccc23)s1 | 0 | -2 | 74* | 2 | -2
Cc1ccc(Cn2c(Sc3ncccn3)nc3c2c(=O)[nH]c(=O)n3C)cc1 | -30 | 2 | 0 | 0 | -5
CCCCCn1c(Sc2nc3ccccc3s2)nc2c1c(=O)[nH]c(=O)n2C | -5 | 8 | 76* | 0 | -7
CN1CCc2c(cc(O)c(O)c2Cl)C(c2cccc(Cl)c2)C1 (stereo unspecified) | nt | nt | -15 | nt | nt
O=c1oc2ccccc2c(N2CCCC2)c1CN1CCCC1 | 13 | -4 | 21 | 2 | -10
Cc1onc(-c2ccccc2)c1C(=O)Nc1nnc(COc2ccc(Cl)cc2)s1 | 19 | -7 | 89* | 7 | 9
COCCNC(=O)C1(S(=O)(=O)c2ccccc2)CC=CC1 | 0 | 1 | nt | 1 | 4
O=C(/C(N=Nc1cccc([N+](=O)[O-])c1)=C(/O)c1ccc(Br)cc1)C(F)(F)F | 5 | 10 | 70* | 19 | nt
CC(C)CSc1nc2c(c(=O)[nH]c(=O)n2C)n1CC(O)COc1cccc2ccccc12 (stereo unspecified) | nt | nt | 80* | nt | 3
CCOC(=O)c1cc2sccc2n1CC(=O)OC(C)C | -11 | -2 | 16 | -3 | 1
CC(=O)N1c2ccccc2C2(O)N=C(C)SC12 (stereo unspecified) | 2 | 0 | 105* | -1 | 0
COc1ccc(CCN(C)Cc2c(O)ccc3cc(Br)ccc23)cc1OC | 12 | 2 | nt | 3 | 3
COc1ccccc1NC(=O)C(C)OC(=O)CCSc1ccc(F)cc1 (stereo unspecified) | 8 | 1 | nt | 1 | -4
CC(C)c1nc2sc3ccccc3c(=O)c2c(=O)n1Cc1ccccc1 | 17 | -2 | 11 | 0 | 11
Cc1ccc(S(=O)(=O)NC2CCCCCCC2)cc1 | 9 | -3 | nt | -1 | -1
CCOc1ccccc1CNS(=O)(=O)c1cnc[nH]1 | -2 | -3 | nt | 0 | 4
COC(=O)[C@@]12CCCN1[C@H](c1ccc(-c3ccccc3)c(OC)c1)[C@H]1C(=O)N(C)C(=O)[C@H]12 | -2 | -1 | nt | -1 | 4
C=CCN1C(=O)/C(=C2/Sc3ccc(OC)cc3N2C)SC1=Nc1ccccc1 | -12 | 10 | 74* | 1 | 3
CSc1ccc(CNCC2CCCO2)cc1 (stereo unspecified) | 7 | -1 | nt | 0 | 5
Cc1ccc(-c2csc3ncnc(SCC(=O)NCC4CCCO4)c23)cc1 (stereo unspecified) | 3 | -1 | nt | 0 | -4
O=C1C=CC2(O[C@H](c3ccccc3)[C@@H](c3ccccc3)O2)[C@H](Sc2ccccc2O)C1 | nt | nt | nt | nt | 42*
O=C(CSc1nc2ccc(Cl)cc2[nH]1)Nc1ccc2c(c1)CCC2 | -5 | -2 | 71* | 2 | 0
